# Beta2AR agonist: beta2AR agonists driving receptor internalization, primary screen, cell-based, FAP fluorogen, flow cytometry | Beta-2 adrenergic receptor (Homo sapiens), P07550 | Am2.2-beta2AR cells | response, % (concentration not given with the values) | 340,000 compounds, 0.43% hits | AID 504454, 2011;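 active means response above a set limit, near 3 SD of response in nonfluorescent compounds, cut at about 42% in these data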
# UHRF1 MBD2 ctr: UHRF1 methylated DNA binding inhibitors, primary screen, counter-screen for MBD2 inhibitor project, biochemical, TR-FRET, human UHRF1, single concentration; E3 ubiquitin-protein ligase UHRF1 (Homo sapiens), Q96T88; UHRF1 binding to methylated oligo; inhibition, % at 4.4 µM; 370,000 compounds, 0.75% hits; in the data active means inhibition above about 21%;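 further: UHRF1 SRA domain binding a hemimethylated CpG hairpin DNA probe; 0% = median of test compound wells and 100% = reference inhibitor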
# Arrestin-AP2 inh: inhibitors of beta-arrestin/AP2 binding, primary screen, biochemical, GPCR trafficking, flow cytometry; 340,000 compounds, 0.31% hits; beta-arrestin 1 C-terminal peptide binding to AP2 beta2-adaptin appendage (human); inhibition, % at 10 µM; AID 504490, 2011; FITC-arrestin peptide / GST-AP2 beads; AP2 beta2 appendage carries R879A mutation;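 active means inhibition above a set limit, near 3 SD of compounds lacking own fluorescence, cut at about 54% in these data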;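 further: plate controls were DMSO wells for no effect and 5 µM unlabelled arrestin peptide for full effect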
#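 System: GST-AP2 R879A glutathione beads. Medium: PBS with 0.05% Tween 20 and 0.1% BSA. Also added: FITC-arrestin peptide, 50 nM. Incubation: 12 min plus 1 h, RT. Measured by: high-throughput flow cytometry of beads, ex 488, em 535 nm. Evaluation: percent drop in bead-associated FITC signal.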
# MBD2 inh: inhibitors of MBD2 binding to methylated DNA, primary screen, biochemical, TR-FRET, DNA-binding domain, human; Methyl-CpG-binding domain protein 2 (Homo sapiens), Q9UBB5; MBD2 binding to methylated oligonucleotide; inhibition, % at 4.4 µM; 370,000 compounds, 0.31% hits; AID 686964, 2013; in the data active means inhibition above about 13%
# Target sequence (Q9UBB5 whole entry, looked up, the tested form may be a part): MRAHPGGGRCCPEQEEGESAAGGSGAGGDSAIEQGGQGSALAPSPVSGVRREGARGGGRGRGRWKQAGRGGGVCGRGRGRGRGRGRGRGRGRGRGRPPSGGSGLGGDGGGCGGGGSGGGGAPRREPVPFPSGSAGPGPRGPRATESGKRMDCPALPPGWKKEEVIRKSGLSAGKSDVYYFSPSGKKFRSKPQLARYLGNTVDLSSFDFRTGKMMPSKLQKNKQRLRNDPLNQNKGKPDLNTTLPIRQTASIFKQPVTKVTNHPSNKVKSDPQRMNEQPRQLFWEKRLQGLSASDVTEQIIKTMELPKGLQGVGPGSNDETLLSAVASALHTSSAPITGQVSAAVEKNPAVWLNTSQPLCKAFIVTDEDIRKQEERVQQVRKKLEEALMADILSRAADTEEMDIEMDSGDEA
# ABHD5 PLIN5 PPI: ABHD5-PLIN5 interaction inhibitors, primary screen, cell lysate, split luciferase complementation, luminescence | Perilipin-5 (Homo sapiens) + 1-acylglycerol-3-phosphate O-acyltransferase ABHD5 (Homo … | Split G. princeps luciferase complementation, 4 h | inhibition, % at 4 µM | 360,000 compounds, 0.78% hits;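 active means inhibition above the mean inhibition across every tested compound plus 3 SD, cut at about 22% in these data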;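 further: 0% = DMSO only wells and the 100% control is not disclosed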
# Rin1 Abl inh: inhibitors of Rin1-Abl protein binding, primary screen, biochemical, TR-FRET | inhibition, % at 7.35 µM | 360,000 compounds, 0.4% hits | Tyrosine-protein kinase ABL1 (Homo sapiens) + Ras and Rab interactor 1 (Homo sapiens), …; in the data active means inhibition above about 5%, passing the limit was not always enough
# Rin1-Abl confirm: Rin1-Abl binding inhibitor retest, confirmation, biochemical, TR-FRET; AID 602124, 2011; inhibition, % at 7.35 µM; shares compounds with Rin1 Abl inh; purified proteins; 1,300 compounds, 49% hits
# GFP quencher: GFP fluorescence inhibitors and quenchers, artefact control for Rin1-Abl interaction inhibitor project, biochemical. shares compounds with Rin1 Abl inh. AID 602125, 2011. inhibition, % at 6.75 µM. 1,300 compounds, 8.5% hits. inhibitors/quenchers counterscreen;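 further: ABL1-eGFP fusion protein alone without its partner RIN1-SBP; 0% = protein with vehicle and 100% = wells lacking protein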
# GFP quench DR: GFP fluorescence inhibitors and quenchers, dose response, artefact control for Rin1-Abl interaction inhibitor project, biochemical | shares compounds with Rin1 Abl inh | GFP fluorescence interference/quenching counterscreen | IC50, µM | 230 tested, under 10 active | AID 602182, 2012; call rule not given here;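 further: ABL1-eGFP fusion protein alone without its RIN1 binding partner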
# * hit, by the source's call; nt = no result shown. Hits are enriched below; roughly 2.5% of the tested compounds scored in any of these assays. Unless noted, no stated cut-off is given here; in the data, active means inhibition above about 6.5%; inactive means the rest.
SMILES,Beta2AR agonist,UHRF1 MBD2 ctr,Arrestin-AP2 inh,MBD2 inh,ABHD5 PLIN5 PPI,Rin1 Abl inh,Rin1-Abl confirm,GFP quencher,others
COc1ccc(S[C@]2(C(=O)N3CCN(C(C)=O)CC3)CC(=O)N(S(=O)(=O)c3ccc(F)cc3)[C@@H]2c2ccc(OC)cc2)cc1,nt,-1.5,nt,-5.2,nt,nt,nt,nt,
Nc1nc(N2CCN(C(=O)c3ccco3)CC2)nc2ccccc12,-8.4,6.7,20.7,1.0,-0.5,8.7*,3.5,-0.1,
CCn1c(SCC(=O)Nc2ccc(C(N)=O)cc2)nc2sc(C)c(C)c2c1=O,nt,0.9,nt,-3.8,nt,nt,nt,nt,
CCC(=O)NC(c1cccs1)c1cc([N+](=O)[O-])c2cccnc2c1O (stereo not drawn),8.4,-4.7,-12.9,-3.9,-6.0,10.4*,6.3*,9.3*,
CCCCCCCOC(=O)C1=C(C)Nc2ncnn2C1c1cccs1 (stereo not drawn),6.3,0.7,1.2,-4.7,-8.9,7.5*,-1.0,-1.2,
CCOc1ccc(CN(C)C(=O)c2ccc(NC(=O)CC3SC(N4CCCC4)=NC3=O)cc2)cc1 (stereo not drawn),7.2,3.1,3.3,0.1,14.2,10.4*,5.0,-2.1,
N#CCC[C@H]1CC[C@]2(CCCN(Cc3cccc4ccccc34)C2)O1,nt,-1.5,nt,-2.4,nt,nt,nt,nt,
C[C@H](CO)N1C[C@H](C)[C@@H](CN(C)Cc2ccc(Cl)c(Cl)c2)Oc2c(NC(=O)c3ccncc3)cccc2C1=O,-7.4,2.0,0.3,-4.7,1.4,12.8*,8.7*,0.6,
CCCCC(=O)C1CCN(Cc2ccccc2)CC1,4.6,-3.1,-2.3,4.0,4.9,11.0*,17.4*,-0.3,GFP quench DR=>67.5
COC(=O)[C@]12C[C@H](CC(=O)N3CCN(C(=O)c4ccco4)CC3)C(=O)N(Cc3ccccc3)C1=C[C@H](COCc1ccccc1)O[C@@H]2C,nt,-1.0,nt,-1.7,nt,nt,nt,nt,
Cc1ccc(NC(=O)CN2C(=O)CCSc3ccccc32)cc1C,nt,-0.1,nt,-0.1,nt,nt,nt,nt,
O=C1C2CCCN2C(=S)N1C1CCCCC1 (stereo not drawn),1.2,1.1,16.1,4.9,-4.1,-0.5,nt,nt,
CCCC1CCC2(CC1)CCC2OC(=S)Nc1ccccc1 (stereo not drawn),nt,0.2,nt,2.7,nt,nt,nt,nt,
Cc1ccc(S(=O)(=O)Nc2cccc3c2O[C@H](CN(C)Cc2ccc(-c4ccccc4)cc2)[C@@H](C)CN([C@H](C)CO)C3=O)cc1,10.0,0.9,20.9,2.6,11.6,10.3*,9.7*,-0.1,
COc1ccc(NC(=O)Nc2cc(C)ccc2OC)cc1,19.1,5.1,4.2,4.0,9.7,5.9*,-1.4,-2.1,
COC(=O)[C@H](Cc1ccccc1)N(Cc1cn(Cc2ccccc2)nn1)S(=O)(=O)c1ccccc1Br,nt,3.5,nt,2.9,nt,nt,nt,nt,
CCC(=O)Nc1cccc(-c2nnc(SCC(=O)c3ccccc3)n2C)c1,3.9,7.3,-6.9,-1.2,0.3,2.2,nt,nt,
COc1ccc(C(=O)O[C@@H]2CCC[C@@]3(C(=O)N(Cc4ccccc4)c4ccccc43)[C@H]2NC(=O)CCc2ccccc2)cc1OC,nt,-1.6,nt,-1.6,nt,nt,nt,nt,
O=C(CSc1nc2ccccc2s1)NC1CCCc2ccccc21 (stereo not drawn),9.2,-0.7,6.1,9.3,-10.7,7.5*,-0.7,1.2,
O=S(=O)(c1ccc2c(c1)oc1ccccc12)N1CCOCC1,-2.7,8.2,2.5,9.5,9.3,8.5*,-1.0,0.9,
COc1cccc(C(=O)c2ncc(C(F)(F)F)cc2Cl)c1,-9.5,4.4,0.5,2.5,-0.2,13.2*,-3.4,0.0,
COc1ccc(OCC(=O)OCCN2C(=O)c3ccccc3C2=O)cc1,-1.4,-1.7,-1.1,0.5,-3.0,10.4*,-0.7,1.1,
COc1ccc(-c2ccnc3c(C(=O)O)cnn23)cc1,-4.2,0.6,5.3,4.8,0.2,9.6*,-3.3,-1.7,
O=C(CCSc1nnc(-c2ccc(O)cc2)o1)N1CCOCC1,-2.9,4.1,2.4,5.0,-1.0,14.9*,16.4*,-1.2,
O=C(Cn1nnc(-c2ccccc2F)n1)Nc1ccc(Cl)cc1,nt,-0.6,nt,2.9,nt,nt,nt,nt,
SMILES,Beta2AR agonist,UHRF1 MBD2 ctr,Arrestin-AP2 inh,MBD2 inh,ABHD5 PLIN5 PPI,Rin1 Abl inh,Rin1-Abl confirm,GFP quencher,others
C[C@H](CO)N1C[C@H](C)[C@@H](CN(C)Cc2ccc(-c3ccccc3)cc2)Oc2c(NS(=O)(=O)c3cn(C)cn3)cccc2C1=O,-3.7,-1.2,11.5,-2.4,8.4,35.7*,28.9*,-1.8,
CC(C)(C)N(Cc1cn(Cc2ccccc2)nn1)S(=O)(=O)c1ccc(N2CCCCC2)cc1Br,nt,-0.5,nt,-7.3,nt,nt,nt,nt,
CC(C)(C)OC(=O)N1CCC(C(=O)Nc2ccc(C(=O)N3CCCCC3)cc2)CC1,1.5,0.1,-1.8,-2.4,6.0,24.9*,16.8*,-0.1,GFP quench DR=>67.6
Cc1ccc2cc(CN(Cc3ccco3)C(=O)NC3CCCCC3)c(=O)[nH]c2c1C,2.4,-2.8,12.5,3.3,0.7,6.6,nt,nt,
O=C(CCn1c(=O)oc2ccccc21)NC1=NCCS1,-2.0,-0.5,7.7,-5.3,2.6,10.0*,-2.1,-0.5,
COc1ccc(/C=C/S(=O)(=O)NCCc2ccccc2)c(CNC(=O)OC(C)(C)C)c1,nt,-3.5,nt,-8.0,nt,nt,nt,nt,
COc1ccc2c(c1)CN1CN(Cc3ccc(F)cc3)S(=O)(=O)CC21 (stereo not drawn),nt,-3.9,nt,-7.5,nt,nt,nt,nt,
COc1cccc(C(NC(C)=O)c2ccc3cccnc3c2O)c1 (stereo not drawn),4.2,-6.6,16.5,-3.2,1.1,6.7*,9.6*,1.9,
O=C(Cc1ccc(NC(=O)C2CCN(C(=O)C3CC3)CC2)cc1)Nc1ccc(C(=O)N2CCOCC2)cc1,1.3,-2.9,8.4,-0.3,-9.9,8.9*,9.7*,-2.1,
Cc1ccc2c(c1)C1CS(=O)(=O)N(CCc3ccccc3)C(=O)N1C2 (stereo not drawn),nt,3.1,nt,1.6,nt,nt,nt,nt,
NC(=O)C(c1ccccc1)C1CCCC1 (stereo not drawn),-10.3,2.6,2.2,-0.2,6.6,1.0,nt,nt,
O=C(Nc1ccc2c(c1)OCO2)c1ccc[n+]([O-])c1,-3.0,-2.5,5.1,0.7,-8.4,5.0*,2.1,-1.8,

# High-throughput results from PubChem.
